This note sets out measurements from ChEMBL document CHEMBL4014272, “Design, synthesis, biological evaluation, molecular docking and QSAR studies of 2,4-dimethylacridones as anticancer agents” (Eur J Med Chem, 2017).

The subject of data set [1] is MCF7. Put plainly: Growth inhibition of human MCF7 cells after 48 hrs by SRB assay. Type of data set: functional, cell-based. To be noted: MCF7, 48 h. The essentials:
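MCF-7 cells in RPMI 1640 with glutamine and 10% fetal calf serum, 37 °C, 5% CO2. Log-phase cells plated, attached 24 h, then exposed to varying compound concentrations for 48 h; ethanol vehicle controls. Survival by SRB, absorbance 540 nm versus control; each dilution in triplicate, IC50 from mean of triplicates.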
(In SRB staining, fixed cells bind dye roughly in proportion to their protein.)

The target in data set [2] is ATP-dependent translocase ABCB1 (Homo sapiens, UniProt P08183). Put plainly: Inhibition of ABCB1 in human MCF7/ADR cells assessed as potentiation of vinblastine-induced cytotoxicity at IC10 after 7 days by SRB assay relative to vinblastine alone. Type of data set: cell-based. The settings on record: 168 h. The essentials: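 Doxorubicin-maintained MCF-7/ADR cells given vinblastine (0-100 nM, continuous 7 days per results text; methods state 0-15 nM for 48 h) alone or with modulator at its IC10. Survival by SRB versus ethanol vehicle control; vinblastine IC50 with modulator compared to vinblastine alone; triplicates averaged.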

For data set [3], the target named is ABCB1 (P-glycoprotein) (Homo sapiens, UniProt P08183). Put plainly: Displacement of [3H]-azidopine from ABCB1 in human KBV1 cell membranes at IC50 incubated for 20 mins in dark followed by irradiation of UV-light measured after 20 mins by SDS-PAGE based autoradiography relative to control. To be noted: probe [3H]-azidopine. (In general: Loss of bound radioactivity is the signal in a displacement assay; it reports binding, not function.)

Data set [4] has as its system NCI/ADR-RES. Put plainly: Growth inhibition of human MCF7/ADR cells after 48 hrs by SRB assay. Type of data set: functional, cell-based. The essentials:
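Doxorubicin-selected MCF-7/ADR cells maintained under doxorubicin, grown in RPMI 1640 with glutamine and 10% fetal calf serum, 37 °C, 5% CO2. Log-phase cells plated, attached 24 h, exposed to varying compound concentrations for 48 h; ethanol vehicle controls. Survival by SRB absorbance versus control; triplicate readings averaged for IC50.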

Chain of ATP-dependent translocase ABCB1 (P08183 whole entry): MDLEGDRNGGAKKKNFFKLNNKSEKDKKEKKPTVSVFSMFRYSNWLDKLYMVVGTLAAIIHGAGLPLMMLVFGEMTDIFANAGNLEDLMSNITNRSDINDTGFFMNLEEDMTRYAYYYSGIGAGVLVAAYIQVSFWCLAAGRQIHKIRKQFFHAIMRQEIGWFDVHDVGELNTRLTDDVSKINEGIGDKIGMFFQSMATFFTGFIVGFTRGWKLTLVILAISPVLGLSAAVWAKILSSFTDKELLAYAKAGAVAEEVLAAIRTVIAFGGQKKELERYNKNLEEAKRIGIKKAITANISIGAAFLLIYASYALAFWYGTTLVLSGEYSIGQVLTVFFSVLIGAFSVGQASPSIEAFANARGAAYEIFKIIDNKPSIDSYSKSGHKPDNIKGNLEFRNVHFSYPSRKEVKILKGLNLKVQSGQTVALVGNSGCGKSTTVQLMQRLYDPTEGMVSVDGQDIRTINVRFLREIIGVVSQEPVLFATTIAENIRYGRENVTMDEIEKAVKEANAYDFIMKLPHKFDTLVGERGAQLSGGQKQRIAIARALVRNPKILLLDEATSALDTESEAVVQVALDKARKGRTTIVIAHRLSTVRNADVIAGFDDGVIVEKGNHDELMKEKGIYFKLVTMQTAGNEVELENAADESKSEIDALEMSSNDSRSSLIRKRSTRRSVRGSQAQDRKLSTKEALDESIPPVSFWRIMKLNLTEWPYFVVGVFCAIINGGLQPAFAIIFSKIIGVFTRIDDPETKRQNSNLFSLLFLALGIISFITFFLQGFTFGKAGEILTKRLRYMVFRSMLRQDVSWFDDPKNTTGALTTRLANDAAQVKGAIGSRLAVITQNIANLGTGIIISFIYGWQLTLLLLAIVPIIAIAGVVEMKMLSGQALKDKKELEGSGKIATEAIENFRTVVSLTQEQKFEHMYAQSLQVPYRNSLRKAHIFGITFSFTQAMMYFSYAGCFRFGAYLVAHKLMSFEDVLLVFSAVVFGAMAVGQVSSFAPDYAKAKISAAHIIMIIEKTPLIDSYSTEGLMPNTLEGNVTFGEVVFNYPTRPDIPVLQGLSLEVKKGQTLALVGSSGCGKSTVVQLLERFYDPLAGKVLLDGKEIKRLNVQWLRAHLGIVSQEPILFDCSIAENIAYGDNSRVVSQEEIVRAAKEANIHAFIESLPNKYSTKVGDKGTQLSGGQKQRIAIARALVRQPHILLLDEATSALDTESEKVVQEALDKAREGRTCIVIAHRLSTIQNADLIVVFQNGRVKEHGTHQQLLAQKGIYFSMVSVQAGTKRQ
Chain of ABCB1 (P-glycoprotein) (P08183 whole entry): as above

Regarding `Cc1cc(C)c2c(c1)c(=O)c1ccccc1n2CCCCN(CCO)CCO`, the figures for the IC50 in data set [1] and in data set [4] were 4 µM and 5.21 µM, respectively. Also, in data set [2], the “inhibition (INH)” value is “Active”. The compound further displayed an inhibition at 20 min in data set [3] of 55%.

With `Cc1cc(C)c2c(c1)c(=O)c1ccccc1n2CCCCN1CCCCC1`, the IC50 in data set [1] was 30.1 µM; in data set [4], 36.3 µM. In data set [3], this compound had an inhibition at 20 min of 42%.

For `COc1ccc(CCN(C)CCCC(C#N)(c2ccc(OC)c(OC)c2)C(C)C)cc1OC` (stereo unspecified) [VERAPAMIL], in data set [3], the inhibition at 20 min was 61%.

`Cc1cc(C)c2c(c1)c(=O)c1ccccc1n2CCCCCl` yielded an inhibition at 20 min in data set [3] of 36%.

Consider `Cc1cc(C)c2c(c1)c(=O)c1ccccc1n2CCCCN1CCN(C)CC1`, for which the IC50 in data set [1] is 14.5 µM; in data set [4] it was 16.2 µM. Also, the inhibition at 20 min in data set [3] amounted to 43%.

For the compound `COc1cccc2c1C(=O)c1c(O)c3c(c(O)c1C2=O)C[C@@](O)(C(C)=O)C[C@@H]3O[C@H]1C[C@H](N)[C@H](O)[C@H](C)O1` [DAUNORUBICIN], 7.12 µM corresponded to half-maximal inhibition in data set [4] (IC50).

As to `CCN(CC)CCCn1c2ccccc2c(=O)c2cc(C)cc(C)c21`, the concentration for half-maximal inhibition (IC50) in data set [1] turned out to be 29.1 µM; in data set [4] it was 34.2 µM. In data set [2], the “fold change (FC)” value is on record as 10.48. The inhibition at 20 min in data set [3] was 36%.

On to `Cc1cc(C)c2c(c1)c(=O)c1ccccc1n2CCCN1CCCCC1`, for which the IC50 in data set [1] is 58 µM; in data set [4] it was 61.7 µM. For the same compound, the “fold change (FC)” value in data set [2] was determined as 7.17. The inhibition at 20 min in data set [3] was found to be 34%.

Regarding `Cc1cc(C)c2c(c1)c(=O)c1ccccc1n2CCCCl`, the inhibition at 20 min in data set [3] was 28%.

In the case of `Cc1cc(C)c2c(c1)c(=O)c1ccccc1n2CCCN1CCN(CCO)CC1`, the figures for the IC50 in data set [1] and in data set [4] were 12 µM and 15.1 µM, respectively. Moreover, the “fold change (FC)” value in data set [2] turned out to be 16.74. In data set [3], this compound returned an inhibition at 20 min of 52%.

As to `Cc1cc(C)c2c(c1)c(=O)c1ccccc1n2CCCN1CCN(C)CC1`, the results for the IC50 in data set [1] and in data set [4] were 50.2 µM and 53.5 µM, respectively. In addition, in data set [2], the “fold change (FC)” value is 4.75. The compound further came in with an inhibition at 20 min in data set [3] of 46%.

Consider `Cc1cc(C)c2c(c1)c(=O)c1ccccc1n2CCCN(CCO)CCO`, for which the concentration for half-maximal inhibition (IC50) in data set [1] was determined as 19.1 µM; in data set [4], 22.8 µM. For the same compound, the “fold change (FC)” value in data set [2] was determined as 9.7. Also, the inhibition at 20 min in data set [3] was 40%.

For the compound `Cc1cc(C)c2[nH]c3ccccc3c(=O)c2c1`, the concentration for half-maximal inhibition (IC50) in data set [1] is 79 µM; in data set [4], 82.1 µM. Moreover, the “fold change (FC)” value in data set [2] worked out at 1.4. In data set [3], this compound displayed an inhibition at 20 min of 33%.

With `Cc1cc(C)c2c(c1)c(=O)c1ccccc1n2CCCN1CCOCC1`, the IC50 was determined as 59.2 µM in data set [1] and 65.3 µM in data set [4]. Moreover, the “fold change (FC)” value in data set [2] is recorded as 6.4. Moreover, the inhibition at 20 min in data set [3] came out at 26%.

Consider `CC[C@]1(O)C[C@@H]2CN(CCc3c([nH]c4ccccc34)[C@@](C(=O)OC)(c3cc4c(cc3OC)N(C)[C@H]3[C@@](O)(C(=O)OC)[C@H](OC(C)=O)[C@]5(CC)C=CCN6CC[C@]43[C@@H]65)C2)C1` [VINBLASTINE], for which the values for the IC50 in data set [1] and in data set [4] were 0.003 to 0.0032 µM and 0.0106 to 0.0693 µM, respectively.

As for `Cc1cc(C)c2c(c1)c(=O)c1ccccc1n2CCCCN1CCOCC1`, the IC50 in data set [1] was 20 µM; in data set [4], 21.8 µM. The “inhibition (INH)” value in data set [2] is recorded as “Active”. For the same compound, in data set [3], the inhibition at 20 min turned out to be 36%.

For `Cc1cc(C)c2c(c1)c(=O)c1ccccc1n2CCCCN1CCN(CCO)CC1`, the IC50 came to 2 µM in data set [1] and 2.56 µM in data set [4]. The “inhibition (INH)” value in data set [2] is given as “Active”. The compound also came in with an inhibition at 20 min in data set [3] of 58%.

Take `CCN(CC)CCCCn1c2ccccc2c(=O)c2cc(C)cc(C)c21`: the IC50 in data set [1] stood at 8.3 µM; in data set [4], 9.1 µM. Also, the “inhibition (INH)” value in data set [2] is on record as “Active”. The compound further came in with an inhibition at 20 min in data set [3] of 54%.

As a reminder, the IC50 is the midpoint of a concentration-inhibition curve. Broadly, the inhibition is the change of the read-out against control, counted positive when it falls. Low readings indicate little suppression, high ones strong suppression.
